Glyco luc inh – blocks N-linked glycosylation in D54 reporter cells; D54 ERlucT glycosylation luciferase reporter, 24 h; percent of 100 nM tunicamycin response; reporter increase, % at 12.5 µM; 360,000 compounds, 0.23% hits; AID 588692;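 active = mean luciferase reporter signal, scaled so untreated is 0 and the glycosylation-blocking control 100, at or above a set limit in every replicate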;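 note: luciferase carries N-glycosylation sites so blocking glycosylation raises the light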
CAL PDZ FP-1 – inhibitors of human CAL PDZ peptide binding; purified CAL PDZ, TMR-peptide fluorescence polarization, 1 h; Q9HD26; 300,000 compounds, 0.92% hits; inhibition, % at 24.9 µM;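 active = mean inhibition of at least 30% with at least half of replicates also reaching 30%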
Vif imaging – blocks HIV Vif function; HEK293T cells, Vif self-association by quenched fluorescence, imaging, 24 h; 340,000 compounds, 0.35% hits; inhibition, % at 7.49 µM; in the data active = inhibition above about 50%, passing the limit was not always enough
CAL PDZ FP-2 – human CAL PDZ-peptide interaction inhibition; 330,000 compounds, 0.02% hits; Q9HD26; inhibition, % at 20 µM; purified CAL PDZ, TMR-peptide fluorescence polarization, 1 h;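 active = highest replicate inhibition of at least 40%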
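Read-out basis: mP drop reported as inhibition | Assay system: Tagged CAL PDZ protein CerCALP, purified | Benchmarks: Unlabelled peptide for full inhibition, DMSO wells as neutral | Schedule: 1 h incubation at room temperature before polarization reading | Buffer or medium: Sodium phosphate/NaCl buffer pH 7.4 with TCEP, IgG, Thesit | Doses: Single point, 20 µM | Measured by: Fluorescence polarization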
PvdQ acylase – blocks Pseudomonas aeruginosa PvdQ acylase activity; purified PvdQ acylase, fluorescence plate reader; inhibition, % at 10 µM; 340,000 compounds, 0.063% hits; in the data active = inhibition above about 30%, passing the limit was not always enough
CDK5 p35 inh – blocks human CDK5/p35 kinase activity; Q00535+Q15078; 330,000 compounds, 0.01% hits; inhibition, % at 10 µM; Recombinant CDK5/p35, ADP-Glo luminescence, 60 min;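 active = highest replicate inhibition of at least 50% and at least 75% of replicates reaching 50%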
Target sequence (Q00535 whole entry, looked up): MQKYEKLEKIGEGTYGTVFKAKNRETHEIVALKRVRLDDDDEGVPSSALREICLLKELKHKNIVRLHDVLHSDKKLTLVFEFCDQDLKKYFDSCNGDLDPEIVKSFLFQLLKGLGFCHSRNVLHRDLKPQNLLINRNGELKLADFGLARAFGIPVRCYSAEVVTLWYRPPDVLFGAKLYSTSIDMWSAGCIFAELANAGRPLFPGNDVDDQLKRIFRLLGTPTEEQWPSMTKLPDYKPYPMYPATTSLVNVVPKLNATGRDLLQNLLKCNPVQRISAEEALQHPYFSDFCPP
Target sequence (Q15078 whole entry, looked up): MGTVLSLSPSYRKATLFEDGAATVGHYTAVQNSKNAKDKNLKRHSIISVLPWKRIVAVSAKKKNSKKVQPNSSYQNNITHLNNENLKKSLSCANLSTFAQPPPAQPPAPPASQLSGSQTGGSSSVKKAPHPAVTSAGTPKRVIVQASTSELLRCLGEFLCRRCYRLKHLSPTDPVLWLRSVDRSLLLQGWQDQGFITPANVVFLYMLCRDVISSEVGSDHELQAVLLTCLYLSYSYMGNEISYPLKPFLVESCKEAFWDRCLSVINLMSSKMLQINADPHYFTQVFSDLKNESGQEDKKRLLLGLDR
Of the large screens only hits and unclear results are named; the others gave an inactive call. Compounds with a hit are over-represented: about 1.4% of the library has one in this group of screens.

CCCCN(CC)CCNC(=O)Cn1cnc2sc(C)c(S(=O)(=O)N3CCC(C)CC3)c2c1=O	CAL PDZ FP-1 44
CCc1noc(C)c1C(=O)Nc1ncc(C)s1	CAL PDZ FP-1 35
C[C@@H]1CN([C@@H](C)CO)S(=O)(=O)c2ccc(Br)cc2O[C@H]1CN(C)Cc1ccc(-c2ccccc2)cc1	none (no result: CAL PDZ FP-1, CAL PDZ FP-2, PvdQ acylase, CDK5 p35 inh)
CC(C)Oc1ccc(Nc2ncnc3ccccc23)cc1	PvdQ acylase 31
COc1ccc(C(=O)c2ccc(Cl)c([N+](=O)[O-])c2)cc1	Vif imaging 69
O=C(COC(=O)CCCN1C(=O)c2ccccc2C1=O)Nc1ncc(Cl)cc1Cl	CAL PDZ FP-1 40.4
O=C(NCCc1ccccc1)c1ccc(NC(=O)C2CC2)cc1	CAL PDZ FP-1 59
O=C(Cc1cccc2ccccc12)Nc1cc(C(=O)O)cc(C(=O)O)c1	CAL PDZ FP-1 44
O=C(CNC(=O)c1ccccc1F)N/N=C/c1ccc2c(c1)OCO2	none
CC(=O)Nc1ccc(C(=O)OCC(=O)NC2CCCCCC2)cc1	none (no result: CAL PDZ FP-1, CAL PDZ FP-2, PvdQ acylase, CDK5 p35 inh)
O=C(Nc1cccc(OC(F)(F)F)c1)C1Cc2c(-c3cccc(F)c3)ccnc2O1 (stereo unspecified)	none (no result: CAL PDZ FP-1, CAL PDZ FP-2, PvdQ acylase, CDK5 p35 inh)
C=CCn1cnnc1SCC(=O)N(C)CC1COc2ccccc2O1 (stereo unspecified)	CAL PDZ FP-1 48
CCN(CC)Cc1cc(C(C)(C)C)cc(N2CCOCC2)c1O	none
COc1ccc(C(CNC(=O)COc2c(C)cc(C)cc2C)N2CCOCC2)cc1 (stereo unspecified)	CAL PDZ FP-1 68
Cc1ccc(/C=C/C(=O)c2ccccc2O)cc1	none
O=C(OCC(=O)N1CCN(C(=O)c2ccco2)CC1)c1cc(S(=O)(=O)Nc2ccc(Cl)cc2)ccc1O	CAL PDZ FP-1 53.3
COc1cc(SC)ccc1C(=O)OC(C)C(=O)Nc1ccc(NC(C)=O)cc1 (stereo unspecified)	CAL PDZ FP-1 56
CC(=O)NC(=S)Nc1ccc(N2CCOCC2)c(S(=O)(=O)Nc2cc(Cl)ccc2Cl)c1	CAL PDZ FP-1 64
COC(=O)c1ccc(CNC(=O)c2c3c(nc4ccccc24)CCN(Cc2ccccc2)C3)cc1	none
COCc1ccc(CN2CCCCC2C(=O)Nc2ccc(Oc3ccccc3)nc2)o1 (stereo unspecified)	none
CC(C)(Oc1ccc(Cl)cc1)C(=O)Nc1ccc(S(=O)(=O)Nc2ncccn2)cc1	none
CC(C)(CO)NCc1cc(Br)ccc1OCc1ccccc1	none
CCCCCCN1C[C@H](O)[C@@H](n2cc(C3CC3)nn2)C[C@@H]1c1ccc(C)cc1	none (no result: CAL PDZ FP-1, CAL PDZ FP-2, PvdQ acylase, CDK5 p35 inh)
Cc1cc(C(=O)NCC(=O)O)c(C)o1	Vif imaging 115.0
Cc1cc(NC(=O)COC(=O)CNS(=O)(=O)c2c(F)cc(F)cc2Br)no1	none (no result: CAL PDZ FP-1)
COc1ccccc1C(=O)NN(C)C1=NS(=O)(=O)c2ccccc21	none
CC1CCCN(CCCN2C(=O)C3C(C(=O)Nc4cccc(Cl)c4)C4C=CC3(O4)C2C(=O)NC2CCCCC2)C1 (stereo unspecified)	none
CN(C)c1ccc(/C=C/C(=O)c2ccc(O)cc2)cc1	Vif imaging 83.4
COc1ccc(Nc2nc3ccccc3nc2NS(=O)(=O)c2cccs2)cc1	CAL PDZ FP-1 48.4
COc1ccc2cc(C(=O)N(C)CC(=O)Nc3ccccc3Br)ccc2c1	none
CCCc1nc2cc3c(cc2[nH]1)n(C)c(=O)n3C	none
COc1ccc(C(=O)N2CCCC(CCC(=O)NCc3ccc(F)c(F)c3)C2)o1 (stereo unspecified)	CAL PDZ FP-1 51
COc1ccc(-c2csc(N(Cc3ccco3)C(=O)c3cccs3)n2)cc1	CAL PDZ FP-2 191.2
CS(=O)(=O)Nc1ccccc1C(=O)NC1CC2CCC1C2 (stereo unspecified)	none
O=C(Cc1ccc([N+](=O)[O-])cc1)NNC(=O)c1cccs1	none
Cc1cccc(C(=O)N2CCCC(N3CCN(c4ccc(F)cc4)CC3)C2)n1 (stereo unspecified)	none
C[C@@H](NC(=O)c1nc[nH]c1C(=O)N1CCN(c2ccccc2)CC1)c1ccccc1	Glyco luc inh 28
O=C(/C=C/Sc1ccccc1)c1ccccc1	Glyco luc inh 33
CC1(Cc2ccc(S(C)(=O)=O)cc2)C(=O)Nc2ccc(Cl)cc21 (stereo unspecified)	none (no result: CAL PDZ FP-1, CAL PDZ FP-2, PvdQ acylase, CDK5 p35 inh)
CC(=O)Nc1cccc(NC(=O)CCNC(=O)c2ccc(Cl)cc2)c1	none
COc1nc(NCCc2ccc(OC)c(OC)c2)nc(OC)n1	none
COc1ccc(C(=O)c2sc(Nc3ccccc3F)nc2N)cc1	none
